UBC13 polyUb = UBC13 polyubiquitin chain formation inhibitors, primary screen, biochemical, TR-FRET, uHTS; Ubiquitin-conjugating enzyme E2 N (Homo sapiens), P61088; inhibition, % at 20 µM; 0.47% of 330,000 active; AID 485273, 2010; in the data active = inhibition above about 45%, passing the limit was not always enough
MEKK2wt PB1 HTS = modulators of MEK5 binding to wildtype MEKK2, primary screen, biochemical, multiplex bead flow cytometry, Alexa488-MEK5; binding response (% of control), % at 10 µM; Alexa488-MEK5 binding to MEKK2 WT; actives lie on both sides; AID 1531, 2009; 1.1% of 290,000 active; Mitogen-activated protein kinase kinase kinase 2 (Homo sapiens), Q9Y2U5; in the data active = binding response below about 67% or above about 130%
MEKK2mut PB1 HTS = MEK5 binding signal on mutant MEKK2 PB1, primary screen, biochemical, multiplex bead flow cytometry, Alexa488-MEK5; AID 1530, 2009; percent response, % at 10 µM; 0.35% of 290,000 active; Alexa488-MEK5 binding to MEKK2 mutant; in the data active = percent response above about 24%, passing the limit was not always enough
PREPL inhibitor = PREPL enzyme inhibitors, primary screen, biochemical, fluorescence polarization; Prolyl endopeptidase-like (Homo sapiens), Q4J6C6; 0.68% of 320,000 active; recombinant PREPL, fluorescence polarization activity-based probe; inhibition, % at 5.96 µM; in the data active = inhibition above about 43%
Target sequence (Q4J6C6 whole entry, looked up): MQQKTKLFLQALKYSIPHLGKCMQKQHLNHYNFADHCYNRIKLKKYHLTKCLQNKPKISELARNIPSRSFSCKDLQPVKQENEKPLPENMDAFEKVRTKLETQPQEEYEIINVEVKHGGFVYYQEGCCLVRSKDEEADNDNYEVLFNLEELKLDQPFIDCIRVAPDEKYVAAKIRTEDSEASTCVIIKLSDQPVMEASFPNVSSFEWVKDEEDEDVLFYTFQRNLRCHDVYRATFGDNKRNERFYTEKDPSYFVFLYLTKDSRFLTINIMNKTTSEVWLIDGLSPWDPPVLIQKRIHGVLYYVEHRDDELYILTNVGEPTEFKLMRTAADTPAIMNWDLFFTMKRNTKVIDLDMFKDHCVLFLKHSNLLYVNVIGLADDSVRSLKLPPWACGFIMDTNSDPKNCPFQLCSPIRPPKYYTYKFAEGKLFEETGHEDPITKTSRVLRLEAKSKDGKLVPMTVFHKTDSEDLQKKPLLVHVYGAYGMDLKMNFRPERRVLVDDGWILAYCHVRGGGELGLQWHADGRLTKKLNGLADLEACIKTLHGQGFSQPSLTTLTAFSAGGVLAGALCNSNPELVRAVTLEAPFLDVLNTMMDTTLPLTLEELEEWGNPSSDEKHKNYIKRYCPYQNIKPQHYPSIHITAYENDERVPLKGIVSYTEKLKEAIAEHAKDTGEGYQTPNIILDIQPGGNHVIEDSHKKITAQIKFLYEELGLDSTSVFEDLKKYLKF
Apaf1 inhib = inhibitors of human Apaf-1 apoptosome, primary screen, biochemical, DEVD-Rh110 fluorescence, uHTS; inhibition, % at 20 µM; AID 489030, 2010; reconstituted apoptosome caspase-3 activity; 0.71% of 330,000 active; active = inhibition of at least 40% at 20 µM
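System – cell-free apoptosome with Apaf-1, procaspase-3 and caspase-9 · Buffer or medium – pH 7.5 Hepes buffer with CHAPS, BSA, DTT · Also added – cytochrome c with DEVD-Rh110 · Times – 30 min compound preincubation, 50 min activation, room temperature · Technique – Rh110 fluorescence intensity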
MEKK3 PB1 HTS = modulators of MEKK3-MEK5 PB1 binding, primary screen, biochemical, wildtype MEKK3, multiplex bead flow cytometry, Alexa488-MEK5; Mitogen-activated protein kinase kinase kinase 3 (Homo sapiens), Q99759; bead-based flow cytometry, Alexa488-MEK5 binding to MEKK3; actives lie on both sides; 0 = blocked by unlabeled MEK5, 100 = vehicle; binding response (% of control), % at 10 µM; 1.4% of 290,000 active;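 active = binding response more than 3 SD above or below the average of its plate-row segment, actives on both sides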;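 note: Alexa488 bead fluorescence after subtracting the streptavidin-only scavenger bead signal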
MEKK2wt confirm = modulators of MEK5 binding to wildtype MEKK2, confirmation, biochemical, single concentration, multiplex bead flow cytometry. binding response (% of control), % at 10 µM. shares compounds with MEKK3 PB1 HTS. 2.4% of 5,900 active. AID 1892, 2009. Alexa488-MEK5 binding to MEKK2 WT; actives lie on both sides; in the data active = binding response below about 16% or above about 210%; inactive = in between
MEKK2mut confirm = mutant MEKK2 PB1-MEK5 binding signal retest – biochemical, single concentration, multiplex bead flow cytometry, confirmation; shares compounds with MEKK3 PB1 HTS; Alexa488-MEK5 binding to MEKK2 mutant; percent response, % at 10 µM; 2% of 5,900 active; AID 1893, 2009; in the data active = percent response mostly above about 71%, no sharp cut-off; inactive = mostly below about 38%;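 note: higher means compound restores mutant binding toward wildtype level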
MEKK3 confirm = MEKK3 wild-type PB1 binding to MEK5, inhibitors, confirmation, biochemical, bead multiplex flow cytometry, single concentration, wildtype | shares compounds with MEKK3 PB1 HTS | Alexa488-MEK5 binding to MEKK3; active compounds read low | binding response (% of control), % at 10 µM | 1.8% of 5,900 active | AID 1894, 2009;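 active = binding response below 72% of control, or above a set upper limit, though filed actives all read lower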;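 note: lower values mean stronger disruption of MEK5 binding to MEKK3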
Large screens that a line does not name were inactive (follow-up assays come after a bar, where shown); [ ] = dose if it differs, or a comment. Most compounds without a hit are left out; they make up all but 3.1% or so of the library.

O=C(NCCN1CCOCC1)C(=O)NCC1OCCN1S(=O)(=O)c1cc(F)ccc1F (centres undefined)	none
CCCN(CC(=O)Nc1ccc(C(N)=O)cc1)CC(=O)Nc1ccc(Cl)cc1Cl	MEKK3 PB1 HTS 134 | MEKK2wt confirm inactive | MEKK2mut confirm inactive | MEKK3 confirm inactive
COc1cc(-c2ccc(NC(C)=O)c(OC)c2)ccc1NC(C)=O	none
COc1ccccc1NCC(O)COc1ccc(C(C)(C)C)cc1 (centres undefined)	none
Nc1cc(S(=O)(=O)Nc2cc(Cl)ccc2Cl)ccc1N1CCCC1	MEKK2wt PB1 HTS 40[inhibitor], MEKK3 PB1 HTS 36[inhibitor] | MEKK2wt confirm inactive | MEKK2mut confirm inactive | MEKK3 confirm inactive
O=C(NCCc1nnc2ccc(N3CCCC3)nn12)c1ccccc1	none
O=C(Nc1cccc2ncccc12)c1cccc(F)c1	none
O=C(CCc1c[nH]c2ccccc12)N1CCN(c2ccc(O)cc2)CC1	none
COCC(=O)Nc1cc(C(=O)Nc2ccccc2C)ccc1Cl	MEKK3 PB1 HTS 82.0[inhibitor] | MEKK2wt confirm inactive | MEKK2mut confirm inactive | MEKK3 confirm inactive
O=C(COc1ccc(Cl)cc1)Nc1ccc2c(c1)CCC2	MEKK3 PB1 HTS 75.0[inhibitor] | MEKK2wt confirm inactive | MEKK2mut confirm inactive | MEKK3 confirm inactive
Cc1ccc(NC(=O)c2ccc(CN3CCN(C)CC3)cc2)cc1Nc1nccc(-c2cccnc2)n1	none (no result: MEKK2wt PB1 HTS, MEKK2mut PB1 HTS) | MEKK3 confirm inactive
CSc1nc(N)nc2c1ncn2CC(=O)NCCNc1ccc([N+](=O)[O-])cn1	none (no result: MEKK2wt PB1 HTS, MEKK2mut PB1 HTS, MEKK3 PB1 HTS)
FC(F)(F)c1ccnc(NCc2ccco2)n1	none
CCCOc1ccc(C(=O)NCC(c2cccs2)N(C)C)cc1OC (centres undefined)	MEKK3 PB1 HTS 146 | MEKK2wt confirm inactive | MEKK2mut confirm inactive | MEKK3 confirm inactive
CCOc1ccc(NC(=O)c2ccc(NC(=O)c3cn4c5c(c(N6CCN(C)CC6)c(F)cc5c3=O)OCC4C)cc2)cc1 (centres undefined)	MEKK3 PB1 HTS 45.0[inhibitor] | MEKK2wt confirm inactive | MEKK2mut confirm inactive | MEKK3 confirm inactive
CC(OC(=O)c1cc(S(=O)(=O)N(C)C)ccc1N1CCCC1)C(=O)NCc1ccccc1 (centres undefined)	none
Cc1ccc(NC(=O)CSc2nc3ccccc3c(=O)n2CCCC(=O)NCCCN2CCOCC2)cc1	none
COc1cc(NC(=O)C(C)Oc2ccccc2)cc(OC)c1 (centres undefined)	MEKK2wt PB1 HTS 0.0[inhibitor], MEKK3 PB1 HTS 0.0[inhibitor] | MEKK2wt confirm inactive | MEKK2mut confirm inactive | MEKK3 confirm inactive
O=C(O)CCCC(=O)N1CCN(c2nc(-c3ccccc3Cl)c3cc(Br)ccc3n2)CC1	MEKK2mut PB1 HTS 26 | MEKK2wt confirm inactive | MEKK2mut confirm inactive | MEKK3 confirm inactive
CN(C)C(=O)c1ccc(NC(=O)COc2cccc3c2OC(C)(C)C3)cc1	none (no result: MEKK2wt PB1 HTS, MEKK2mut PB1 HTS, PREPL inhibitor, MEKK3 PB1 HTS)
COc1cc(NC(=O)c2ccc(Cl)cc2)c(Cl)cc1NC(=O)c1cccnc1	none
C=CCN(Cc1ccc(Cl)s1)C(=O)c1ccc(F)c(S(=O)(=O)N2CCOCC2)c1	none (no result: MEKK2wt PB1 HTS, MEKK2mut PB1 HTS, MEKK3 PB1 HTS)
Cc1cccc(C(=O)Nc2cccc(NC(=O)c3ccccc3)c2)c1	none
C=CCNC(=S)NNc1nc2c(c(=O)[nH]1)C1(CCCC1)Cc1ccccc1-2	MEKK3 PB1 HTS 142.0 | MEKK2wt confirm inactive | MEKK2mut confirm inactive | MEKK3 confirm inactive
CCN(Cc1ccccc1)S(=O)(=O)c1ccc(C(=O)N(CCCN(C)C)c2nc3ccc(F)cc3s2)cc1	MEKK2wt PB1 HTS 210, MEKK2mut PB1 HTS 38 | MEKK2wt confirm 208 | MEKK2mut confirm inactive | MEKK3 confirm inactive
C(=N\N1CCN(C2c3ccccc3-c3ccccc32)CC1)/c1ccncc1	none
CN(Cc1ccc(OCC(O)CN(C)Cc2ccccc2)cc1)Cc1nccn1C (centres undefined)	none
NS(=O)(=O)c1ccc(N/N=C/c2cn(-c3ccccc3)nc2-c2ccccc2)c([N+](=O)[O-])c1	none
Nc1ccc2nc(CCCCCCc3nc4ccc(N)cc4[nH]3)[nH]c2c1	none
NC(=O)c1c(NC(=O)Cn2cc([N+](=O)[O-])cn2)sc2c1CCCC2	MEKK2mut PB1 HTS 270 (no result: MEKK2wt PB1 HTS) | MEKK2wt confirm inactive | MEKK2mut confirm inactive | MEKK3 confirm inactive
Cc1cn(CCC(=O)Nc2ccccc2N2CCOCC2)c2ccccc12	none
CCOC(=O)COc1c(OC)cc(Cl)cc1C1NC(=O)NC(C)=C1C(C)=O (centres undefined)	none
O=C(Nc1ccc(-n2ccc(C(F)(F)F)n2)cc1)Nc1cccc(Cl)c1	MEKK2wt PB1 HTS 245.0, MEKK2mut PB1 HTS 74.0, MEKK3 PB1 HTS 141.0 | MEKK2wt confirm inactive | MEKK2mut confirm inactive | MEKK3 confirm inactive
CCOc1ccc(C(=O)NNC2CC(=O)N(CCc3ccccc3)C2=O)cc1OC (centres undefined)	MEKK2wt PB1 HTS 0.0[inhibitor], MEKK3 PB1 HTS 0.0[inhibitor] | MEKK2wt confirm inactive | MEKK2mut confirm inactive | MEKK3 confirm inactive
CN1CCN(CCCNC(=O)c2ccc(/C=C3\Sc4ccccc4N(Cc4ccc(F)cc4)C3=O)cc2)CC1	MEKK2wt PB1 HTS 163.0 (no result: UBC13 polyUb, PREPL inhibitor, Apaf1 inhib) | MEKK2wt confirm inactive | MEKK2mut confirm inactive | MEKK3 confirm inactive
CC(=O)N1N=C(c2ccc(C)cc2)CC1c1ccc2c(c1)OCO2 (centres undefined)	none
O=C(O)COc1ccccc1/C=N/NC(=O)CSc1nnc(SCc2ccc(Cl)cc2)s1	MEKK3 PB1 HTS 130 | MEKK2wt confirm inactive | MEKK2mut confirm inactive | MEKK3 confirm inactive
O=C(Cn1cnc([N+](=O)[O-])n1)N/N=C/c1cc(Cl)ccc1O	MEKK3 PB1 HTS 135.0 | MEKK2wt confirm inactive | MEKK2mut confirm inactive | MEKK3 confirm inactive
O=S(=O)(c1ccccc1)N1CCN(C(=S)Nc2ccc(F)cc2)CC1	MEKK3 PB1 HTS 134.0 | MEKK2wt confirm inactive | MEKK2mut confirm inactive | MEKK3 confirm inactive
